Results reported in ChEMBL document CHEMBL1128231, “Amphoteric drugs. 3. Synthesis and antiallergic activity of 3-[(5,11-dihydro[1]benzoxepino[4,3-b]pyridin-11-ylidene)piperidino]propionic acid derivatives and related compounds” (J Med Chem, 1995).

What was measured:
[1] = tested on: Rattus norvegicus; test: Antiallergic activity was evaluated by inhibitory effect on 48/80-induced lethality in rats at a dose 1 (mg/kg, po); format: functional
Procedure, shortened: (§1)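 Male Wistar rats, 6 weeks old, fasted 24 h, n = 5. Survival beyond 2 h scored all-or-none; percent inhibition of lethality recorded at each oral dose.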

[2] = tested on: Rattus norvegicus; test: Antiallergic activity was evaluated by inhibitory effect on compound 48/80-induced lethality in rats at a dose 10 (mg/kg, po); format: functional; procedure, shortened: as §1
[3] = tested on: Rattus norvegicus; test: Antiallergic activity was evaluated by inhibitory effect on 48/80-induced lethality in rats at a dose 0.1 (mg/kg, po); format: functional; procedure, shortened: as §1
[4] = Octanol-buffer partition coefficient determined by dividing its equilibrium organic concentration by its aqueous concentration; format: physicochemical; conditions: octanol/water
Procedure, shortened: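 Sample dissolved at 10 µg/mL in Sørensen buffer pH 7.4; equal volumes buffer and 1-octanol shaken 24 h at 25 °C, centrifuged. Each phase quantified by HPLC (UV 254 nm, ODS column, 0.03 M phosphate pH 3.0–CH3CN 7:3). PCoct = organic/aqueous equilibrium concentration.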

[5] = tested on: Rattus norvegicus; test: Antiallergic activity was evaluated by inhibitory effect on compound 48/80-induced lethality in rats at a dose 0.01 (mg/kg, po); format: functional; procedure, shortened: as §1
[6] = target: Histamine H1 receptor (Mus musculus) (UniProt P70174); test: Ex vivo inhibition of [3H]mepyramine binding to mouse brain membrane H1 receptor after oral administration; format: functional, organism-based
Sequence of Histamine H1 receptor (Mus musculus) (P70174 whole entry): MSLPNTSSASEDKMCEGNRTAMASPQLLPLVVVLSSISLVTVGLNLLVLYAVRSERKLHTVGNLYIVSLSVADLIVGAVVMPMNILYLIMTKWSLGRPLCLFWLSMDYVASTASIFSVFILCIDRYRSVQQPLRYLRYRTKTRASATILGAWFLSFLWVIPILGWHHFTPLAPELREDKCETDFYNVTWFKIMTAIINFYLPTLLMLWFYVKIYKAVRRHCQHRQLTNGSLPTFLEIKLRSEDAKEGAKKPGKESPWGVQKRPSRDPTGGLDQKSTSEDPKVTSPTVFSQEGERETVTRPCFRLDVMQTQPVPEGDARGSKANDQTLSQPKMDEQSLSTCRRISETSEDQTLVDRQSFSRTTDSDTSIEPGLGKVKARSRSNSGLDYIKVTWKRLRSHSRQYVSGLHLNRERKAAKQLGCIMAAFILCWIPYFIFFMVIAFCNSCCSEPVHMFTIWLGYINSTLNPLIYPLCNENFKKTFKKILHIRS
Procedure, shortened: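 Male ICR mice (6 weeks, starved 24 h) dosed orally with compound or vehicle; brain taken 1 h later and homogenized in 40 volumes 50 mM phosphate buffer pH 7.4. Membranes incubated with [3H]mepyramine (final 2 nM), 25 °C, 30 min; filtered, scintillation counted.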

[7] = tested on: Mus musculus; test: Tested for Hexobarbital-induced anesthesia in mice by measuring dose which produced 50% increase of the sleeping time upon oral administration; format: functional; conditions: read-out: ID50 (the source's name)
Procedure, shortened: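 Male ICR mice (5 weeks, starved 20–24 h) dosed orally; 1 h later hexobarbital 80 mg/kg ip. Sleeping time = duration of loss of righting reflex; responders show >50% increase over controls. ID50 from number responding at each dose by Litchfield–Wilcoxon, with 95% confidence limits.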

[8] = tested on: Mus musculus; test: Inhibitory effect on histamine-induced increase in vascular permeability in mice upon oral administration; format: functional
Procedure, shortened: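 Male ICR mice (6 weeks, starved 20 h) dosed orally; 1 h later, under light ether, intradermal histamine dihydrochloride 2.5 µg/site plus saline after iv 0.2 mL 1% Evans blue. Killed 30 min later; extravasated dye extracted and assayed. ED50 from log-logit dose–percent inhibition, least squares, with 95% confidence limits.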

[9] = Selectivity as the ratio of ID50 value to that of ED50 value in mice.; format: functional
Procedure, shortened: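 Ratio B/A: B = oral ID50 for ex vivo [3H]mepyramine binding in mouse brain membranes (1 h post-dose); A = oral ED50 against histamine-induced skin vascular permeability in mice.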

[10] = species: Cavia porcellus; test: animal or person; conditions: po, 8 h, read-out: Inhibition
[11] = tested on: Cavia porcellus; test: Histamine induced in lethality in guinea pigs at 8 hr after oral dose of 0.3 mg/kg; format: functional
Procedure, shortened: (§2)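 Male Hartley guinea pigs, 6 weeks old, fasted 24 h, n = 10, dosed orally. Eight hours later histamine dihydrochloride given iv at a lethal dose of 1 mg/kg. Survival beyond 30 min scored all-or-none; percent inhibition of lethality reported.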

[12] = tested on: Cavia porcellus; test: Histamine induced in lethality in guinea pigs at 8 hr after oral dose of 0.02 mg/kg; format: functional; procedure, shortened: as §2

O=C(O)CCN1CCC(=C2c3cc(C(=O)O)ccc3OCc3cccnc32)CC1
Inhibition [1]: 0%
Inhibition [2]: 20%

O=C(O)CCN1CCC(=C2c3cc([N+](=O)[O-])ccc3OCc3cccnc32)CC1
Inhibition [1]: 20%
Inhibition [2]: 80%
Inhibition [3]: 0%

O=C(O)CCN1CCC(=C2c3ccccc3OCc3ncccc32)CC1
PCoct [4]: 0.56
Inhibition [5]: 0%
ID50 [6]: 3.4 mg/kg
Inhibition [1]: 100%
ED50 [7]: > 100 mg/kg
ED50 [8]: 0.01 mg/kg
Selectivity [9]: 340
Inhibition [3]: 40%

O=C(O)CCN1CCC(=C2c3cccc(F)c3OCc3cccnc32)CC1
Inhibition [5]: 0%
Inhibition [1]: 100%
Inhibition [3]: 20%

Cc1ccc(/C(=C\CN2CCCC2)c2cccc(/C=C/C(=O)O)n2)cc1 [ACRIVASTINE]
ID50 [6]: > 300 mg/kg
inhibition in vivo at 0.16 mg/kg [10]: 0%
ED50 [2]: 3.3 mg/kg
ED50 [8]: 0.63 mg/kg
Selectivity [9]: >480

COc1ccc2c(c1)OCc1ncccc1C2=C1CCN(CCC(=O)O)CC1
Inhibition [5]: 0%
Inhibition [1]: 100%
Inhibition [3]: 40%

COc1ccc2c(c1)C(=C1CCN(CCC(=O)O)CC1)c1ncccc1CO2
Inhibition [5]: 0%
Inhibition [1]: 60%
Inhibition [2]: 80%
Inhibition [3]: 20%

CCOC(=O)N1CCC(=C2c3ccc(Cl)cc3CCc3cccnc32)CC1 [LORATADINE]
inhibition in vivo at 0.3 mg/kg [11]: 80%
ED50 [8]: 0.21 mg/kg

O=C(O)CCN1CCC(=C2c3cccc(Cl)c3OCc3cccnc32)CC1
Inhibition [1]: 60%
Inhibition [2]: 100%
Inhibition [3]: 0%

CC(CC(=O)O)N1CCC(=C2c3ccc(F)cc3OCc3cccnc32)CC1 (configuration not stated)
Inhibition [1]: 0%
Inhibition [2]: 100%

Cc1ccc2c(c1)OCc1cccnc1C2=C1CCN(CCC(=O)O)CC1
Inhibition [5]: 0%
Inhibition [1]: 40%
Inhibition [2]: 100%
Inhibition [3]: 20%

O=C(O)CCN1CCC(=C2c3ccccc3COc3ccccc32)CC1
PCoct [4]: 9.66
Inhibition [5]: 20%
ID50 [6]: 0.062 mg/kg
Inhibition [1]: 100%
ED50 [7]: 16 mg/kg
ED50 [8]: 0.0038 mg/kg
Selectivity [9]: 16
Inhibition [3]: 60%

CN1CCC(=C2c3ccccc3COc3ccccc32)CC1
ID50 [6]: 0.77 mg/kg
Inhibition [1]: 60%
Inhibition [2]: 100%
ED50 [7]: 0.73 mg/kg
ED50 [8]: 0.035 mg/kg
Selectivity [9]: 22
Inhibition [3]: 0%

O=C(O)CCN1CCC(=C2c3ccc(F)cc3OCc3ncccc32)CC1
Inhibition [5]: 40%
ID50 [6]: 2.5 mg/kg
inhibition in vivo at 0.3 mg/kg [11]: 60%
ED50 [2]: 0.034 mg/kg
ED50 [8]: 0.0037 mg/kg
Selectivity [9]: 680
Inhibition [3]: 100%

O=C(O)CCN1CCC(=C2c3cc(Cl)ccc3OCc3cccnc32)CC1
Inhibition [1]: 100%
Inhibition [3]: 0%

O=C(O)CCN1CCC(=C2c3ccc(Br)cc3OCc3cccnc32)CC1
Inhibition [5]: 0%
Inhibition [1]: 60%
Inhibition [2]: 100%
Inhibition [3]: 40%

CN1CCC(=C2c3ccccc3CC(=O)c3sccc32)CC1 [KETOTIFEN]
ID50 [6]: 0.65 mg/kg
inhibition in vivo at 0.02 mg/kg [12]: 10%
ED50 [8]: 0.23 mg/kg
Selectivity [9]: 2.8

O=C(O)CCN1CCC(=C2c3cc(F)ccc3OCc3cccnc32)CC1
Inhibition [1]: 20%
Inhibition [2]: 100%
Inhibition [3]: 0%

CC(CN1CCC(=C2c3ccc(F)cc3OCc3ncccc32)CC1)C(=O)O (configuration not stated)
Inhibition [5]: 20%
Inhibition [3]: 100%

O=C(O)CCN1CCC(=C2c3cc(F)ccc3OCc3ncccc32)CC1
Inhibition [5]: 0%
Inhibition [1]: 100%
Inhibition [3]: 60%

O=C(O)CCN1CCC(=C2c3ccccc3OCc3cccnc32)CC1
PCoct [4]: 0.52
ID50 [6]: 19 mg/kg
Inhibition [1]: 100%
ED50 [7]: > 100 mg/kg
ED50 [8]: 0.012 mg/kg
Selectivity [9]: 1600
Inhibition [3]: 0%

O=C(O)CCN1CCC(=C2c3ccc(F)cc3OCc3cccnc32)CC1
Inhibition [5]: 0%
ID50 [6]: 14 mg/kg
inhibition in vivo at 0.3 mg/kg [11]: 90%
Inhibition [1]: 100%
ED50 [2]: 0.29 mg/kg
ED50 [8]: 0.025 mg/kg
Selectivity [9]: 560
Inhibition [3]: 40%

O=C(O)CCN1CCC(=C2c3ccc(Cl)cc3OCc3ncccc32)CC1
Inhibition [5]: 40%
Inhibition [1]: 100%
Inhibition [3]: 80%

O=C(O)CCN1CCC(=C2c3ccc(Cl)cc3OCc3cccnc32)CC1
Inhibition [1]: 80%
Inhibition [2]: 100%
Inhibition [3]: 0%

Cc1ccc2c(c1)OCc1ncccc1C2=C1CCN(CCC(=O)O)CC1
Inhibition [5]: 0%
Inhibition [1]: 60%
Inhibition [2]: 100%
Inhibition [3]: 20%

CC(=O)c1ccc2c(c1)C(=C1CCN(CCC(=O)O)CC1)c1ncccc1CO2
Inhibition [1]: 20%
Inhibition [2]: 100%
Inhibition [3]: 0%

COc1ccc2c(c1)OCc1cccnc1C2=C1CCN(CCC(=O)O)CC1
Inhibition [1]: 20%
Inhibition [2]: 100%
Inhibition [3]: 0%

CN1CCC(=C2c3ccccc3OCc3cccnc32)CC1
PCoct [4]: 28.4
ID50 [6]: 0.2 mg/kg
Inhibition [1]: 100%
ED50 [7]: > 100 mg/kg
ED50 [8]: 0.011 mg/kg
Selectivity [9]: 18
Inhibition [3]: 0%

O=C(O)CCN1CCC(=C2c3cccc([N+](=O)[O-])c3OCc3cccnc32)CC1
Inhibition [1]: 0%
Inhibition [2]: 60%

CC(CN1CCC(=C2c3ccc(F)cc3OCc3cccnc32)CC1)C(=O)O (configuration not stated)
Inhibition [5]: 20%
ID50 [6]: 2.3 mg/kg
Inhibition [1]: 100%
ED50 [8]: 0.011 mg/kg
Selectivity [9]: 210
Inhibition [3]: 60%

CN1CCC(=C2c3ccccc3OCc3ncccc32)CC1
PCoct [4]: 54.3
ID50 [6]: 0.49 mg/kg
Inhibition [1]: 100%
ED50 [7]: 9.9 mg/kg
ED50 [8]: 0.025 mg/kg
Selectivity [9]: 20
Inhibition [3]: 0%
